# Bioassay records as filed in PubChem BioAssay.
# UCH37 DUB inh – inhibitors of human UCH37 deubiquitinase, primary screen, biochemical, Ub-AMC cleavage, fluorescence; Ubiquitin carboxyl-terminal hydrolase isozyme L5 (Homo sapiens), Q9Y5K5; purified proteasome/UCH37; actives 0.33% (n = 330,000); AID 588478, 2011; inhibition, % (no concentration beside the values);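 active means mean inhibition over replicate wells above about 20%, limit read from the data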;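 further: 0% = compound-free wells with enzyme and 100% = wells lacking proteasome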
#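 Material: Human UCH37 enzyme supplied as purified proteasome complex | Schedule: 30 min preincubation with enzyme, 25 min cleavage at room temperature | Detection: AMC fluorescence 355/460 nm | Measure: % inhibition of Ub-AMC cleavage fluorescence | Controls: Wells without proteasome as full block, compound-free enzyme plus substrate as uninhibited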
# Arrestin-AP2 inh – inhibitors of beta-arrestin/AP2 binding, primary screen, biochemical, GPCR trafficking, flow cytometry; beta-arrestin 1 C-terminal peptide binding to AP2 beta2-adaptin appendage (human); FITC-arrestin peptide / GST-AP2 beads; AP2 beta2 appendage carries R879A mutation; inhibition, % at 10 µM; actives 0.31% (n = 340,000); AID 504490, 2011;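 active means inhibition above a set limit, near 3 SD of compounds lacking own fluorescence, cut at about 54% in these data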;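 further: plate controls were DMSO wells for no effect and 5 µM unlabelled arrestin peptide for full effect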
#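 System: GST-AP2 R879A glutathione beads | Also added: FITC-arrestin peptide, 50 nM | Times: 12 min plus 1 h, RT | Signal: Bead flow cytometry, FITC channel | Buffer or medium: PBS with 0.05% Tween 20 and 0.1% BSA | Read-out basis: Percent drop in bead-associated FITC signal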
# APOBEC3A inh – APOBEC3A ssDNA deaminase inhibitors, primary screen, selectivity assay for APOBEC3G inhibitor project, biochemical, FAM/TAMRA oligo cleavage fluorescence. DNA dC->dU-editing enzyme APOBEC-3A (Homo sapiens), P31941. recombinant A3A, FAM/TAMRA ssDNA deamination fluorescence. inhibition, % at 20 µM. actives 0.41% (n = 330,000);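 active means at least 40% inhibition at 20 µM here, with at most 30% in a related deaminase screen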;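 further: plate controls were A3A with DMSO for no effect and wells lacking A3A enzyme for full effect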
# PolyA inh – polyadenylation inhibitors in yeast reporter cells, primary screen, luminescence, S. cerevisiae; S. cerevisiae SKY197-pL101 polyadenylation reporter, beta-gal luminescence; efflux-impaired pdr1/pdr3 knockout yeast; score 100 = 6 SD above DMSO; actives 0.02% (n = 300,000); activity score, % at 12 µM;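 active means lowest replicate activity score at least 50, where 100 means six control SD above control mean; inconclusive means lowest score under 50 but half or more replicates reach 50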;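 further: yeast exposed to compound for 9 h at 30 °C; higher score means more reporter readthrough which indicates perturbed polyadenylation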
# A3G deaminase – APOBEC3G DNA deaminase inhibitors, primary screen, biochemical, fluorescence, single-stranded DNA substrate, uHTS | actives 0.28% (n = 330,000) | inhibition, % at 20 µM | recombinant A3G, ssDNA deamination FAM/TAMRA fluorescence;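 active means inhibition of at least 40% at 20 µM, with no more than 30% in the related APOBEC3A deaminase screen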;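 further: plate controls were DMSO wells with A3G for no effect and wells lacking A3G enzyme for full effect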
# Target sequence (Q9HC16 whole entry, looked up): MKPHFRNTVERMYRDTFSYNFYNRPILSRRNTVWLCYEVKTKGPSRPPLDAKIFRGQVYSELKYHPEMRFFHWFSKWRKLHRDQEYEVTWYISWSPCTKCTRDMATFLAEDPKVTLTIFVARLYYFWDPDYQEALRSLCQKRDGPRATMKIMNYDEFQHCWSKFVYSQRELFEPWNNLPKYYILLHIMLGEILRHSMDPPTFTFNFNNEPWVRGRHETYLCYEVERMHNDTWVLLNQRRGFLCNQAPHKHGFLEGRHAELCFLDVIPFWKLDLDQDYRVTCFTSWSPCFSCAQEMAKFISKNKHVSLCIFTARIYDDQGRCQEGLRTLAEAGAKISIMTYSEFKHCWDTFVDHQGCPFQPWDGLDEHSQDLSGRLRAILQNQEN
# AHR activator – AHR activators, primary screen, cell-based, luminescence, luciferase reporter, human; AHR-responsive luciferase reporter cells; actives 2.5% (n = 320,000); Aryl hydrocarbon receptor (Homo sapiens), P35869; activation, % at 5 µM; AID 2796, 2010; in the data active means activation above about 47%;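 further: 0% = vehicle wells and 100% = reference agonist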
# * hit, by the source's call; ? = inconclusive; · = not tested or not shown. In the library only some 3.4% were active in any assay of this set; here they are far more common.
SMILES,UCH37 DUB inh,Arrestin-AP2 inh,APOBEC3A inh,PolyA inh,A3G deaminase,AHR activator
COc1ccc(Br)cc1/C=N/NC(=O)c1ccc(OC)c(OC)c1,·,11,2,-13,-9,37
COc1cccc(/C=N/NC(N)=S)c1OCc1ccccc1Cl,·,1,0,-4,-1,50*
CC(=O)N1N=C2c3ccccc3CCC2C1c1cccs1 (configuration not stated),5,38,2,-24,-2,60*
Nc1ccc(Br)c2cccnc12,25*,-13,1,-6,-11,33
Cc1cccc(CCNC(=O)C2CCCN(c3cnccn3)C2)c1 (configuration not stated),-21,45,-3,13,-7,73*
CCCCN(CCCC)C(=O)C[n+]1cccc(C=NO)c1,0,·,·,·,·,·
CCOc1ncccc1C(=O)NNC(=O)c1ccccc1-n1cccc1,5,7,8,0,-3,61*
Cc1c(C(=O)Nc2nc3ccccc3[nH]2)oc2ccccc12,-8,-14,5,-2,-1,68*
O=C(/C=C/c1ccco1)Nc1ccc2c(c1)OCO2,7,-9,2,-2,5,72*
O=C1c2ccccc2C(=O)C1c1ccc2ccccc2n1,4,-5,4,-32,-2,60*
Cc1ccc(S(=O)(=O)N2CCN(CC(=O)NN=Cc3ccc(Br)s3)CC2)cc1,7,·,·,·,·,·
Cc1nnc(NC(=O)C2CC(=O)N(c3ccc4c(c3)OCCO4)C2)s1 (configuration not stated),2,-22,0,·,-4,2
FC(F)Oc1ccc(-c2csc(=Nc3cccnc3)n2CC2CCCO2)cc1 (configuration not stated),0,11,-2,-2,-8,48*
Cc1cc(C=NNC(=O)COc2cccc3cccnc23)c(C)n1-c1ccccc1,-1,·,·,·,·,·
Cc1ccc2nc(SCC(=O)NCc3ccco3)[nH]c2c1,0,27,5,-1,-5,77*
COc1cc(C=NNC(=O)c2csc3c2CCCC3)ccc1OCCN1CCOCC1,6,·,·,·,·,·
Cc1[nH]c2ccccc2c1C(=O)CSc1ccc(F)cc1,1,-2,-3,13,-5,37
O=C(NNC(=O)c1cccc(-n2cnnn2)c1)c1ccccc1,3,-5,4,21,-13,3
CN(C)Cc1c(C(=O)NN=Cc2ccccc2OCc2c(F)cccc2Cl)nnn1-c1nonc1N,-3,·,·,·,·,·
O=C(NNc1nc2ccccc2s1)Nc1ccccc1,·,0,-1,-12,-5,59*
O=C(Nc1ccc2ccccc2c1)c1ccccc1[N+](=O)[O-],-39,4,·,·,·,·
O=C(O)CCSCCCN1C(=O)c2cccc3cccc(c23)C1=O,-1,0,-3,-6,-7,49*
Nc1c2c(nc3ccc(Br)cc13)N(c1ccccc1)CC2,-24,13,-6,·,0,76*
Cc1c(/C(O)=C2/C(=O)C(=O)N(CCN3CCOCC3)C2c2cccs2)cnn1-c1ccccc1 (configuration not stated),14,5,-4,9,-6,-3
O=C(NCCc1ccccc1)C(c1cccs1)N(C(=O)c1csnn1)C1CC1 (configuration not stated),3,4,-4,29,-11,58*
SMILES,UCH37 DUB inh,Arrestin-AP2 inh,APOBEC3A inh,PolyA inh,A3G deaminase,AHR activator
CC(=O)Nc1cccc(NC(=O)CSc2ncc(C(=O)Nc3ccccc3)c(=O)n2C)c1,-147,-1,-5,3,-12,16
O=C1CC(c2ccc3c(c2)OCO3)CN1 (configuration not stated),27*,-5,-20,25,-6,-1
COC(=O)C(C)Oc1ccc(-c2nccc(-c3cccs3)n2)cc1 (configuration not stated),1,3,-1,-16,-7,16
CC(CCN1CCc2nc(-c3ccccc3)c(-c3ccccc3)cc2C1)=NOC[C@@H](C)[C@H](OCc1ccccc1)C(C)C,3,·,·,·,·,·
CS(=O)(=O)N(CC(=O)NN=Cc1ccc(OCC(=O)N2CCOCC2)cc1)c1ccccc1Cl,3,·,·,·,·,·
COc1ccc(/C=N/NC(=O)c2nc(-c3ccccc3)cc(-c3ccccc3)n2)cc1O,·,11,-2,-10,-11,52*
